Screening data (PubChem)
GSK3B inh – inhibitors of human GSK3beta kinase; P49841; GST-GSK3beta kinase, ADP-Glo luminescence, 60 min; active compounds read low; activity score (negative = inhibition), % at 10 µM; 0.038% of 300,000 active;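 active means more than half of replicate wells score below -50%, meaning over 50% inhibition versus plate controls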
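Assay system: GST-fused GSK3beta enzyme, cell-free / Medium: Tris pH 7.5 buffer with MgCl2, DTT, BSA, heparin / Also added: peptide substrate plus 25 µM ATP (final) / Compound: 10 µM single point / Timing: kinase reaction with compound 60 min at room temperature / Detection: ADP-Glo luminescence / Benchmarks: DMSO neutral wells and GW8510 at 20 µM as positive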
Hep lipid drop – hepatic lipid droplet formation modulation; 0.4% of 240,000 active; inhibition, % at 6.5 µM; AML12 mouse hepatocytes, oleate lipid droplets, BODIPY imaging;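 active means lipid droplet intensity inhibited by at least 50%, with more than 500 cells counted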
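Technique: fluorescence imaging, 20x objective, two fields per well / Assay system: AML12 hepatocytes (mouse) / Measure: % inhibition of lipid droplet signal / Doses: 6.5 µM single-point dosing / Incubation: overnight exposure / Reagent: 100 µM oleic acid challenge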
GSK3A inh – blocks human GSK-3 alpha kinase. P49840. ADP-Glo luminescence, 60 min. inhibition, % at 10 µM. 0.1% of 320,000 active. AID 2650;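 active means more than half of replicates show inhibition above 20%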;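 further: GST-tagged GSK-3 alpha with peptide substrate and 25 µM ATP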
STK33 kinase inh – inhibitors of human STK33 kinase; Q9BYT3; purified STK33, MBP phosphorylation, ADP-Glo luminescence; inhibition, % at 10 µM; 0.073% of 320,000 active;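 active means inhibition at or above 25%, using the most active replicate where run in duplicate; inactive means inhibition below 25%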
LANA-H2A inh – blocks KSHV LANA binding to histone H2A/H2B; 0.6% of 320,000 active; cell-free LANA-H2A/H2B peptide, fluorescence polarization; inhibition, % (concentration not given with the values); in the data active means inhibition mostly above about 10%, no sharp cut-off; inactive means mostly below about 6.7%
Target sequence (Q9QR71 whole entry, looked up): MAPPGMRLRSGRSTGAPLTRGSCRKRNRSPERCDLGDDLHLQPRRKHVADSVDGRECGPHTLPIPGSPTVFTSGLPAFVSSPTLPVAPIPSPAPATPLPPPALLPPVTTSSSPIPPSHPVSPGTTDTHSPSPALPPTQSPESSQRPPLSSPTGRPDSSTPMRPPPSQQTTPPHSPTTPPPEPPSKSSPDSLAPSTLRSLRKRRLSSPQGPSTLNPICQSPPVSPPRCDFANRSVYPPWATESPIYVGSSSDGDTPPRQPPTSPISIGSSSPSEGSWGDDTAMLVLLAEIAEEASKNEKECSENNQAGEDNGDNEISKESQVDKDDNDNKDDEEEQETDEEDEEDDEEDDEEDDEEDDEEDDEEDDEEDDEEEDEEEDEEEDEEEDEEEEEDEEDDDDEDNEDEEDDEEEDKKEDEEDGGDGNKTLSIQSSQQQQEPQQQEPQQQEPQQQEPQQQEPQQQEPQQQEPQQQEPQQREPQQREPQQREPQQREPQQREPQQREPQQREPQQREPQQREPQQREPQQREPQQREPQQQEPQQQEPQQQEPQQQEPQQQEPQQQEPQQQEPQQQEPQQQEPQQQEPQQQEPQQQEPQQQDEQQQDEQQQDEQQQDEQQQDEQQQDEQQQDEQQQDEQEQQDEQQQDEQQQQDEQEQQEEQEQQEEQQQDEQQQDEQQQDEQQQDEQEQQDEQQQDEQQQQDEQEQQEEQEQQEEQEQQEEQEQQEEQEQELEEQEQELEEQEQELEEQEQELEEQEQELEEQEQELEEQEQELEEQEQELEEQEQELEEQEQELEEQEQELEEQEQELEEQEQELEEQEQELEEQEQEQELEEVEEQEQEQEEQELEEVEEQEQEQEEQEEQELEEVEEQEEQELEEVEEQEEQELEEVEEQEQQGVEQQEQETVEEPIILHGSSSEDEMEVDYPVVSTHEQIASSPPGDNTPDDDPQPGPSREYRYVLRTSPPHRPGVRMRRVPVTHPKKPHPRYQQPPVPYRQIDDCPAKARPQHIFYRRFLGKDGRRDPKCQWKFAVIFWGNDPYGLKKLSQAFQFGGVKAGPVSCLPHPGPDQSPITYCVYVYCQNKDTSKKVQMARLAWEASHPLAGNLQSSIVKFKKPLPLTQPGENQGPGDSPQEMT
TAG inh – inhibitors of triacylglycerol accumulation | H9c2 cells, Nile Red lipid (TAG) fluorescence; cells loaded with 200 µM oleic acid | inhibition, % at 12.5 µM | 0.66% of 230,000 active | AID 651582;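 active means pattern-corrected inhibition of lipid staining of at least 50% with the nuclear-stain viability signal not falling by more than 50%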
Large screens that a line does not name were inactive; ! = a repeat was not active. In the library only some 1.3% were active in any assay of this set; here they are far more common.

COc1ccccc1C(=O)NC(=O)COC(=O)Cc1ccc(F)cc1	none (no result: GSK3B inh, Hep lipid drop)
COc1ccc(C2N3CC4(C)CN2CC(C)(C3)C4)cc1OC (centres undefined)	LANA-H2A inh 6.4 (no result: Hep lipid drop)
COC(=O)c1ccc2c(c1)C(C)(C)C(/C=C/c1ccc(O)cc1)=[N+]2C	Hep lipid drop 119 (no result: TAG inh)
COc1cccc2cc(C(C)N(CCCN3CCOCC3)C(=S)Nc3cccc(C)c3)oc12 (centres undefined)	LANA-H2A inh 13
O=C(CCl)NC1CCCc2ccccc21 (centres undefined)	none
CN(C(=O)c1ccc2c(c1)OCO2)C1(C)CCS(=O)(=O)C1 (centres undefined)	LANA-H2A inh 14 (no result: Hep lipid drop)
CCc1ccc2oc(=O)cc(CN3CCC(C)CC3)c2c1	LANA-H2A inh 21 (no result: Hep lipid drop)
CCOC(=O)C1=C[C@]2(CC)CCCN3CCc4c(n1c1ccccc41)[C@@H]32	LANA-H2A inh 19.2!
CC(C)CN(C(=O)c1ccc(N2CCCC2=O)cc1)c1c(N)n(Cc2ccccc2)c(=O)[nH]c1=O	LANA-H2A inh 26 (no result: GSK3B inh, Hep lipid drop)
CC(C)C[C@H](NC(=O)CCCn1nnc2ccccc2c1=O)C(=O)O	none
Nc1ccc(-c2c3ccc(=O)cc-3oc3cc(O)ccc23)cc1C(=O)O	LANA-H2A inh 38 (no result: Hep lipid drop, TAG inh)
COc1cc(SC)ccc1C(=O)N1CCN(c2ccccc2OC)CC1	none
Cn1nnnc1Sc1ncnc2scc(-c3ccc(F)cc3)c12	none
CCC(=O)NC(c1cccs1)c1cc(Cl)c2cccnc2c1O (centres undefined)	none
O=C1NC(=O)N(Cc2ccccc2)C1=O	none (no result: TAG inh)
CC(Sc1nnc(C2CC2)n1C1CC1)C(=O)NCc1cccs1 (centres undefined)	none (no result: GSK3B inh, Hep lipid drop, GSK3A inh, STK33 kinase inh, LANA-H2A inh)
N#CC1=C2SCN(Cc3ccccc3)CN2C(=O)CC1c1ccccc1F (centres undefined)	GSK3A inh 61 (no result: Hep lipid drop)
CCOc1ccccc1NC(=O)COC(=O)c1ccc2ccccc2n1	LANA-H2A inh 111 (no result: GSK3B inh, Hep lipid drop)
COc1ccc(C(=O)Nc2ccc3nc(C)sc3c2)cc1S(=O)(=O)N1CCOCC1	none (no result: GSK3B inh, Hep lipid drop, GSK3A inh, STK33 kinase inh, LANA-H2A inh)
CN1/C(=C/C2CC(=O)NC2=O)C(C)(C)c2ccccc21 (centres undefined)	GSK3A inh 64.9 (no result: GSK3B inh, TAG inh)
CSc1nsc(SCC(=O)Nc2ccc(C(C)=O)cc2)n1	none (no result: GSK3A inh, TAG inh)
CCOc1cc(-c2cc(-c3ccc(C)cc3)nc(N)c2C#N)ccc1O	none
CCOc1ccc2noc3c2c1C(=O)c1ccccc1-3	LANA-H2A inh 44 (no result: TAG inh)
Cc1cc(CSC(=N)N)c(CSC(=N)N)cc1C	LANA-H2A inh 19
Cn1c(=O)cc2c3c(c(N4CCCCC4)ccc31)C(=O)c1ccccc1-2	LANA-H2A inh 22
COc1ccc(Cn2c(=O)[nH]c3cc(C(=O)NC4CCN(Cc5ccccc5)CC4)ccc32)cc1	none
CN(C(=O)c1ccco1)c1nc(-c2ccccc2)cs1	none (no result: GSK3B inh, Hep lipid drop)
COc1ccc(-c2cc(C(=O)N3CC4(C)CC3CC(C)(C)C4)no2)cc1OC (centres undefined)	LANA-H2A inh 55 (no result: Hep lipid drop, TAG inh)
COc1ccc(N(CC(=O)NC2CCCCCC2)S(=O)(=O)c2ccc(C)cc2)cc1OC	none
CCCn1nnnc1SCC(=O)NCc1cccs1	LANA-H2A inh 98 (no result: Hep lipid drop)
Cc1ccccc1NC(=O)Cc1nc(COC(=O)CCC(=O)c2ccccc2)cs1	LANA-H2A inh 104 (no result: GSK3B inh, Hep lipid drop)
CC12CN3CC(C)(CN(C1)C3c1ccc(Cl)cc1)C2 (centres undefined)	none
O=C(c1ccc(Cl)c(S(=O)(=O)NCc2ccccc2)c1)N1CCN(c2ccccn2)CC1	none (no result: Hep lipid drop, TAG inh)
Cn1c(=O)c(NCCO)c2c3c(cccc31)C(=O)c1ccccc1-2	LANA-H2A inh 185
O=C1c2ccccc2-c2onc3ccc(N4CCCC4)c1c23	none (no result: GSK3A inh, STK33 kinase inh, LANA-H2A inh)
CCn1c(=N)c(C(=O)NC)cc2c(=O)n3cccc(C)c3nc21	LANA-H2A inh 17.0 (no result: GSK3B inh, GSK3A inh, STK33 kinase inh)
O=C(O)c1ccccc1NCc1ccco1	none (no result: TAG inh)
CC(C)n1cc(NC(=O)c2cc(-c3ccccc3)on2)cn1	TAG inh 50 (no result: Hep lipid drop)
CCOC(=O)C1=C(C)N(C)C(=O)NC1c1ccc(C)s1 (centres undefined)	none (no result: TAG inh)
CCCCOC(=O)CSc1nc2c(c(=O)[nH]c(=O)n2C)n1C/C=C(\C)Cl	LANA-H2A inh 12 (no result: Hep lipid drop)
Cc1c(C(=O)Nc2ccc3c(c2)OCO3)sc2nc(-c3ccccc3)cn12	none (no result: TAG inh)
O=C(CSc1ccccc1F)Nc1ccc(N2CCOCC2)cc1	LANA-H2A inh 18.1 (no result: GSK3B inh, Hep lipid drop)
C[N+]1(CCC(=O)c2ccccc2)CCCCC1	none (no result: TAG inh)
CCN(CC(=O)Nc1ccccc1C(F)(F)F)C(=O)c1ccccc1SCC(=O)N1CCCC1	LANA-H2A inh 35.0 (no result: Hep lipid drop)
CC(=O)Oc1ccc2c(c1)Oc1cc(OC(C)=O)ccc1C21OC(=O)c2ccccc21	LANA-H2A inh 142 (no result: GSK3B inh, TAG inh)
O=C1CC(c2ccccc2)CC(O)=C1C=NCc1ccco1 (centres undefined)	none (no result: TAG inh)
C/C(Cl)=C/Cn1c(SCC(C)C)nc2c1c(=O)[nH]c(=O)n2C	none (no result: Hep lipid drop, TAG inh)
O=C(NC1CCCC1)C(c1ccncc1)N(C(=O)Cc1cccs1)c1ccccc1 (centres undefined)	none (no result: GSK3A inh, TAG inh)
Cc1nn(C)c(Cl)c1CN1CCCC(C(=O)Nc2ccc(-c3cscn3)cc2)C1 (centres undefined)	none
O=C(CN(C(=O)c1csnn1)c1cccc2ccccc12)NCc1ccccc1	none (no result: TAG inh)
COC(=O)c1ccc(CNC(=O)[C@@H]2CCCN2S(=O)(=O)c2ccccc2F)cc1	none (no result: GSK3B inh, Hep lipid drop)
C(=C\c1ccccc1)/CNn1cnnc1	none (no result: TAG inh)
CCOC(=O)C[N+](C)(C)CCOC1CC2CCC1(C)C2(C)C (centres undefined)	none (no result: TAG inh)
Cc1ccc(O)c(Nc2c3ccccc3nc3ccccc23)c1	none (no result: TAG inh)
CC(C)N(C(=O)[C@H]1C[C@H](CC(=O)NCc2cccc(C(F)(F)F)c2)C(=O)N2CCc3c([nH]c4cc(-c5ccco5)ccc34)[C@]12C)C(C)C	none (no result: GSK3B inh, Hep lipid drop, GSK3A inh, STK33 kinase inh, LANA-H2A inh)
Cc1cc(CNC(=O)[C@H]2C[C@@H]2[C@H](NP(=O)(c2ccccc2)c2ccccc2)c2ccccc2)nn1C	LANA-H2A inh 24 (no result: GSK3B inh, TAG inh)
COC(=O)CSc1nnc(-c2ccco2)o1	none (no result: Hep lipid drop, TAG inh)
Cc1ccc(S(=O)(=O)CCC(=O)Nc2ccccc2Cl)cc1	none (no result: TAG inh)
CCOC(=O)N1CCC(=NNC(=O)c2cc3ccccc3cc2O)CC1	none (no result: GSK3A inh, STK33 kinase inh, LANA-H2A inh, TAG inh)
Cc1ccc(C(=O)c2no[n+]([O-])c2C(=O)c2ccc(C)cc2)cc1	TAG inh 52
CCCCn1c(=O)[nH]c(=O)c2c1nc(-c1ccc(-c3ccccc3Br)o1)n2CC	none (no result: Hep lipid drop, TAG inh)
Cc1c(Br)c(C(F)(F)F)nn1CC(=O)NCC1CCCO1 (centres undefined)	none (no result: Hep lipid drop, TAG inh)
CCOC(=O)C1(Cc2ccccc2C(F)(F)F)CCN(CCCn2cccn2)CC1	LANA-H2A inh 14
CCN(C(=O)Nc1ccccc1)c1ccccc1	LANA-H2A inh 17 (no result: TAG inh)
COc1ccc(-n2nnnc2-c2cnc(N3CCCC3)nc2C(F)(F)F)cc1	none (no result: Hep lipid drop)
CCC(=O)NC(c1cc(Cl)c2cccnc2c1O)C1CC1 (centres undefined)	TAG inh 52 (no result: GSK3B inh, Hep lipid drop)
O=C(/C=C/c1ccc(F)cc1)N1CCN(S(=O)(=O)/C=C/c2ccccc2)CC1	none
CCOC(=O)C1CCN(C(=S)NC2CC3C=CC2C3)CC1 (centres undefined)	LANA-H2A inh 20.5
